Reference: ChEMBL document CHEMBL5143562, “α-Synuclein Aggregation Inhibitory Prunolides and a Dibrominated β-Carboline Sulfamate from the Ascidian Synoicum prunum” (J Nat Prod, 2022)
The source made the active and inactive calls. The rule behind the calls is not given here.

Key:
[1] = molecular target: Alpha-synuclein (Homo sapiens) (UniProt P37840); test: Binding affinity to alpha-Synuclein (unknown origin) at compound to protein molar ratio of 5:1 incubated for 3 hrs by mass spectroscopy analysis
Outline: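 α-Syn (10 µM) in 10 mM ammonium acetate. Compound (100 µM, in methanol) added at 5:1 ligand:protein and kept 3 h at rt. Positive-mode HRESIMS, calibrated with sodium trifluoroacetate. Spectra inspected for extra peaks of protein–ligand complexes; scored yes/no.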

Staphylococcus aureus [2] = test: Antibacterial activity against methicillin-sensitive Staphylococcus aureus ATCC 25923 assessed as inhibition of bacterial growth measured after 18 hrs by resazurin based fluorescent plate reader; type: functional, organism-based; details: ATCC 25923, 18 h
Outline: (§1)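 Broth microdilution in lysogeny broth; overnight culture (16-18 h, 37.5 °C) adjusted to 5 × 10^5 CFU/mL inoculum. DMSO stocks serially diluted 1:2 (ten-fold series); fusidic acid positive and 5% DMSO negative controls. Plates shaken at 100 rpm, 18 h at 37.5 °C, then 704 µM resazurin added (stock), further 1 h; fluorescence ex 544/em 590 nm.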

Staphylococcus aureus [3] = test: Antibacterial activity against methicillin-resistant Staphylococcus aureus ATCC 43300 assessed as inhibition of bacterial growth measured after 18 hrs by resazurin based fluorescent plate reader; type: functional, organism-based; details: ATCC 43300, 18 h; outline: as §1
[4] = molecular target: Alpha-synuclein (Homo sapiens) (UniProt P37840); test: Inhibition of alpha-Synuclein (unknown origin) aggregation at compound to protein molar ratio of 1:1 incubated for 36 hrs under shaking condition and measured every 6 hrs by Thioflavin T based fluorescence assay relative to control; details: concentration not given here
Outline: (§2)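 Wells held 80 µM α-syn, 50 µM ThT (from 5 mM stock in glycine-NaOH pH 8.0), 80–400 µM compound, saline Tris buffer and a teflon ball. Shaken at 100 rpm, 37 °C, 36 h. Fluorescence (ex 460/em 500 nm) read every 6 h, triplicates. Protein-only wells set 100% aggregation. Percent inhibition taken at end; t50 is the shift in h of the aggregation midpoint.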

[5] = molecular target: Alpha-synuclein (Homo sapiens) (UniProt P37840); test: Inhibition of alpha-Synuclein (unknown origin) aggregation assessed as time difference in midpoint of aggregation at compound to protein molar ratio of 1:1 incubated for 36 hrs under shaking condition and measured every 6 hrs by Thioflavin T based fluorescence assay relative to control; outline: as §2
[6] = molecular target: Alpha-synuclein (Homo sapiens) (UniProt P37840); test: Inhibition of alpha-Synuclein (unknown origin) aggregation at compound to protein molar ratio of 5:1 incubated for 36 hrs under shaking condition and measured every 6 hrs by Thioflavin T based fluorescence assay relative to control; details: concentration not given here; outline: as §2
[7] = molecular target: Alpha-synuclein (Homo sapiens) (UniProt P37840); test: Inhibition of alpha-Synuclein (unknown origin) aggregation assessed as times difference in midpoint of aggregation at compound to protein molar ratio of 5:1 incubated for 36 hrs under shaking condition and measured every 6 hrs by Thioflavin T based fluorescence assay relative to control; outline: as §2
[8] = Toxicity in mouse primary midbrain culture assessed as change in tyrosine hydroxylase positive dopamine neuron at 0.5 uM; type: tissue-based
Outline: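 Primary embryonic mouse midbrain cultures given sonicated mouse α-syn PFFs (2.5 µg/mL final) on DIV8. Compound, 0.1% DMSO vehicle or 50 ng/mL GDNF added ~15 min later. Fixed DIV15, immunostained for TH and pSer129-α-syn, DAPI nuclei. Nine fields per well imaged at 10×. TH+ neurons with/without pSyn aggregates counted. ≥3 independent cultures, ≥3 wells each. Randomized-block ANOVA with Benjamini-Krieger-Yekutieli correction, mean ± SD.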

Plasmodium falciparum = test: Antiplasmodial activity against Plasmodium falciparum 3D7 assessed as inhibition of parasite growth incubated for 72 hrs by DAPI staining based confocal microscopic analysis; type: functional, organism-based; details: 3D7, 72 h
Outline: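 P. falciparum 3D7 in imaging plates, 2% parasitemia, 0.3% hematocrit, 16-point dilution series 0.4 nM–40 µM (N=2), 72 h at 37 °C under 5% O2/5% CO2/90% N2. DAPI stain, confocal imaging. Percent inhibition normalised to in-plate 5 µM puromycin (positive) and 0.4% DMSO (negative) controls. IC50 from sigmoidal nonlinear regression.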

[9] = Selectivity index, ratio of IC50 for cytotoxicity against human HEK293 cells to IC50 for antiplasmodial activity against Plasmodium falciparum 3D7; type: toxicity, cell-based; details: read-out: Ratio IC50
HEK293 = test: Cytotoxicity against human HEK293 cells measured after 72 hrs by resazurin assay; type: toxicity, cell-based; details: hek293, 72 h
Outline: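 HEK293 cells, 2000 per well, exposed to compound for 72 h at 37 °C. Medium then swapped for 44 µM resazurin for 6 h and fluorescence read. Viability referenced to 40 µM puromycin (positive) and 0.4% DMSO (negative). IC50 by curve fitting.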

[10] = molecular target: Alpha-synuclein (Mus musculus) (UniProt O55042); test: Inhibition of PFF-induced alpha-Synuclein aggregation in mouse primary midbrain culture assessed as decrease in tyrosine hydroxylase positive dopamine neuron with p-Syn aggregation at 0.5 uM incubated for 7 days by immunostaining analysis; details: time 7.0 day

**Q.** What does the source list for `O=C1C=C(c2cc(Br)c(O)c(Br)c2)[C@]2(O1)O[C@]1(OC(=O)C=C1c1ccc(O)cc1)C(c1ccc(O)c(Br)c1)=C2c1ccc(O)cc1`?
**A.** Activity [1]: Active; IC50 (Staphylococcus aureus [2]): > 10 µM; IC50 (Staphylococcus aureus [3]): > 10 µM

**Q.** For `O=C1C=C(c2ccc(O)cc2)[C@]2(O1)O[C@]1(OC(=O)C=C1c1ccc(O)cc1)C(c1ccc(O)cc1)=C2c1ccc(O)cc1`, which inhibition [4] is on record?
**A.** 60%

**Q.** What about the Activity [1] of the same molecule?
**A.** Active

**Q.** What about the TIME [5] of the same molecule?
**A.** 6.2 h

**Q.** And the inhibition [6]?
**A.** 75.2%

**Q.** And the TIME [7]?
**A.** 14.5 h

**Q.** And the Activity [8]?
**A.** Non-Toxic

**Q.** What about the IC50 (Staphylococcus aureus [2]) of the same molecule?
**A.** > 10 µM

**Q.** What about the IC50 (Staphylococcus aureus [3]) of the same molecule?
**A.** > 10 µM

**Q.** What about the IC50 (Plasmodium falciparum) of the same molecule?
**A.** 5.1 µM

**Q.** What about the selectivity ratio [9] of the same molecule?
**A.** 7.6

**Q.** What about the Activity (HEK293) of the same molecule?
**A.** Toxic

**Q.** Which results are given for `O=C1C=C(c2cc(Br)c(O)c(Br)c2)[C@]2(O1)O[C@]1(OC(=O)C=C1c1cc(Br)c(O)c(Br)c1)C(c1ccc(O)c(Br)c1)=C2c1ccc(O)cc1`?
**A.** Activity [1]: Active; IC50 (Staphylococcus aureus [2]): 12.2 µM; IC50 (Staphylococcus aureus [3]): 11.6 µM

**Q.** Which results are given for `O=C1C=C(c2ccc(O)cc2)[C@]2(O1)O[C@]1(OC(=O)C=C1c1ccc(O)c(Br)c1)C(c1ccc(O)cc1)=C2c1ccc(O)cc1`?
**A.** inhibition [4]: 39%; Activity [1]: Active; TIME [5]: 1 h; inhibition [6]: 97.6%; TIME [7]: 4 h; IC50 (Staphylococcus aureus [2]): > 10 µM; IC50 (Staphylococcus aureus [3]): > 10 µM

**Q.** With `O=C1C=C(c2ccc(O)c(Br)c2)[C@]2(O1)O[C@]1(OC(=O)C=C1c1ccc(O)c(Br)c1)C(c1ccc(O)c(Br)c1)=C2c1ccc(O)c(Br)c1` as the molecule, how does the Activity [1] read?
**A.** Active

**Q.** Which inhibition [4] does the source give for `O=C1C=C(c2ccc(O)cc2)[C@]2(O1)O[C@]1(OC(=O)C=C1c1ccc(O)cc1)C(c1ccc(O)c(Br)c1)=C2c1ccc(O)cc1` here?
**A.** 24.9%

**Q.** And the Activity [1]?
**A.** Active

**Q.** And the TIME [5]?
**A.** 2 h

**Q.** And the inhibition [6]?
**A.** 92.9%

**Q.** And the TIME [7]?
**A.** 4 h

**Q.** What about the IC50 (Staphylococcus aureus [2]) of the same molecule?
**A.** 10.8 µM

**Q.** And the IC50 (Staphylococcus aureus [3])?
**A.** 16.1 µM

**Q.** For `O=C(O)c1cc2c([nH]c3ccc(Br)cc32)c(C(=O)c2cn(S(=O)(=O)O)c3ccc(Br)cc23)n1`, which IC50 (Plasmodium falciparum) is on record?
**A.** 15.1 µM

**Q.** And the selectivity ratio [9]?
**A.** 2.66

**Q.** And the Activity (HEK293)?
**A.** Toxic

**Q.** For `O=C(O[C@@H]1Cc2c(O)cc(O)cc2O[C@@H]1c1cc(O)c(O)c(O)c1)c1cc(O)c(O)c(O)c1`, which Activity [1] is on record?
**A.** Active

**Q.** And the TIME [5]?
**A.** 9.4 h

**Q.** And the inhibition [6]?
**A.** 98.9%

**Q.** And the TIME [7]?
**A.** 11.1 h

**Q.** For `O=C1C=C(c2cc(Br)c(O)c(Br)c2)[C@]2(O1)O[C@]1(OC(=O)C=C1c1cc(Br)c(O)c(Br)c1)C(c1cc(Br)c(O)c(Br)c1)=C2c1cc(Br)c(O)c(Br)c1`, which inhibition [4] is on record?
**A.** 13.3%

**Q.** And the Activity [1]?
**A.** Active

**Q.** And the TIME [5]?
**A.** 10 h

**Q.** What about the inhibition [6] of the same molecule?
**A.** 89%

**Q.** What about the TIME [7] of the same molecule?
**A.** 13.7 h

**Q.** And the Activity [8]?
**A.** Non-Toxic

**Q.** And the IC50 (Staphylococcus aureus [2])?
**A.** > 10 µM

**Q.** What about the IC50 (Staphylococcus aureus [3]) of the same molecule?
**A.** > 10 µM

**Q.** What about the Activity (HEK293) of the same molecule?
**A.** Toxic

**Q.** For `O=C1C=C(c2cc(Br)c(O)c(Br)c2)[C@]2(O1)O[C@]1(OC(=O)C=C1c1cc(Br)c(O)c(Br)c1)C(c1ccc(O)c(Br)c1)=C2c1ccc(O)c(Br)c1`, which inhibition [4] is on record?
**A.** 34.3%

**Q.** What about the Activity [1] of the same molecule?
**A.** Active

**Q.** What about the TIME [5] of the same molecule?
**A.** 9.4 h

**Q.** What about the inhibition [6] of the same molecule?
**A.** 99.9%

**Q.** And the TIME [7]?
**A.** 10 h

**Q.** What about the Activity [8] of the same molecule?
**A.** Non-Toxic

**Q.** And the IC50 (Staphylococcus aureus [2])?
**A.** > 10 µM

**Q.** And the IC50 (Staphylococcus aureus [3])?
**A.** > 10 µM

**Q.** What about the Activity (HEK293) of the same molecule?
**A.** Toxic

**Q.** And the inhibition [10]?
**A.** Active

**Q.** With `O=C1C=C(c2ccc(O)cc2)[C@]2(O1)O[C@@]1(OC(=O)C=C1c1ccc(O)cc1)C(c1ccc(O)cc1)=C2c1ccc(O)cc1` as the molecule, how does the inhibition [4] read?
**A.** 22.1%

**Q.** And the Activity [1]?
**A.** Active

**Q.** And the TIME [5]?
**A.** 0 h

**Q.** And the inhibition [6]?
**A.** 51.5%

**Q.** What about the TIME [7] of the same molecule?
**A.** 2.3 h

**Q.** What about the IC50 (Staphylococcus aureus [2]) of the same molecule?
**A.** > 10 µM

**Q.** And the IC50 (Staphylococcus aureus [3])?
**A.** > 10 µM
